Experimental data taken from ChEMBL document CHEMBL1955735, “Tea catechins and flavonoids from the leaves of Camellia sinensis inhibit yeast alcohol dehydrogenase” (Bioorg Med Chem, 2012).
Active and inactive are the calls of the source. The calls are words filed in the database; no cut-off is given here.

Legend:
[1] = Inhibition of Saccharomyces cerevisiae alcohol dehydrogenase measured every 5 mins for 2 hrs by spectrophotometry
Outline: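 Yeast ADH in a microplate. DMSO sample stocks were serially diluted in 10 mM PBS pH 7.4 and combined with ethanol (25% in PBS) and β-NAD⁺ (1.87 mM in PBS), both as added solutions. The mix was equilibrated 5 min at 24 °C, then ADH (1180 unit/L solution) was added and incubated 2 h at 24 °C. NADH was read at A340 every 5 min. IC50 was the concentration halving NADH versus the PBS control at 2 h. Run in triplicate, with disulfiram as positive control.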

[2] = tested on: Radical scavenging activity; assay: Antioxidant activity assessed as DPPH radical scavenging activity after 30 mins by spectrophotometry; format: functional
Outline: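 Microplate DPPH assay: 30 min incubation at room temperature, then absorbance read at 517 nm. IC50 is the concentration giving a 50% drop in absorbance relative to the DPPH control solution.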

[3] = Activation of aldehyde dehydrogenase
[4] = Inhibition of aldehyde dehydrogenase

Which IC50 [1] does the source give for `O=c1c(O[C@@H]2O[C@H](CO)[C@@H](O)[C@H](O)[C@H]2O)c(-c2cc(O)c(O)c(O)c2)oc2cc(O)cc(O)c12` here?
Its IC50 is 19.9 µM.

And the IC50 [2]?
Its IC50 is 28 µM.

What about the Activity [3] of the same compound?
The Activity was “inactive”.

What about the inhibition [4] of the same compound?
The inhibition was “inactive”.

With `COc1cc(C(=O)O[C@@H]2Cc3c(O)cc(O)cc3O[C@@H]2c2ccc(O)c(O)c2)cc(O)c1O` as the compound, how does the IC50 [1] read?
Its IC50 is 44.1 µM.

What about the IC50 [2] of the same compound?
The IC50 was 10.8 µM.

What about the Activity [3] of the same compound?
The Activity was “inactive”.

And the inhibition [4]?
Its inhibition is “inactive”.

For `O=C(O[C@@H]1Cc2c(O)cc(O)cc2O[C@@H]1c1ccc(O)cc1)c1cc(O)c(O)c(O)c1`, which IC50 [1] is on record?
The IC50 was 44.3 µM.

What about the IC50 [2] of the same compound?
The IC50 was 2.8 µM.

And the Activity [3]?
The Activity was “inactive”.

And the inhibition [4]?
The inhibition was “inactive”.

With `O=C(/C=C\c1ccc(O)cc1)O[C@@H]1Cc2c(O)cc(O)cc2O[C@@H]1c1cc(O)c(O)c(O)c1` as the compound, how does the IC50 [1] read?
The IC50 was 22.1 µM.

And the IC50 [2]?
Its IC50 is 26.4 µM.

And the Activity [3]?
Its Activity is “inactive”.

And the inhibition [4]?
Its inhibition is “inactive”.

Which IC50 [1] does the source give for `C[C@@H]1O[C@@H](OC[C@H]2O[C@@H](Oc3c(-c4ccc(O)c(O)c4)oc4cc(O)cc(O)c4c3=O)[C@H](O)[C@@H](O)[C@@H]2O)[C@H](O)[C@H](O[C@@H]2O[C@H](CO)[C@@H](O)[C@H](O)[C@H]2O)[C@H]1O` here?
The IC50 was 19.7 µM.

What about the IC50 [2] of the same compound?
Its IC50 is 7.7 µM.

What about the Activity [3] of the same compound?
Its Activity is “inactive”.

What about the inhibition [4] of the same compound?
Its inhibition is “inactive”.

Which results are given for `C[C@@H]1O[C@@H](OC[C@H]2O[C@@H](Oc3c(-c4ccc(O)c(O)c4)oc4cc(O)cc(O)c4c3=O)[C@H](O)[C@@H](O)[C@H]2O)[C@H](O)[C@H](O[C@@H]2O[C@H](CO)[C@@H](O)[C@H](O)[C@H]2O)[C@H]1O`?
IC50 [1]: 41 µM; IC50 [2]: 30.1 µM; Activity [3]: inactive; inhibition [4]: inactive

Which IC50 [1] does the source give for `C[C@@H]1O[C@@H](OC[C@H]2O[C@@H](Oc3c(-c4ccc(O)cc4)oc4cc(O)cc(O)c4c3=O)[C@H](O)[C@@H](O)[C@H]2O)[C@H](O)[C@H](O[C@@H]2O[C@H](CO)[C@@H](O)[C@H](O)[C@H]2O)[C@H]1O` here?
The IC50 was 17.6 µM.

And the IC50 [2]?
The IC50 was over 100 µM.

What about the Activity [3] of the same compound?
Its Activity is “inactive”.

And the inhibition [4]?
Its inhibition is “inactive”.

With `O=C(/C=C/c1ccc(O)cc1)O[C@@H]1Cc2c(O)cc(O)cc2O[C@@H]1c1cc(O)c(O)c(O)c1` as the compound, how does the IC50 [1] read?
The IC50 was 8 µM.

What about the IC50 [2] of the same compound?
The IC50 was 43.8 µM.

What about the Activity [3] of the same compound?
Its Activity is “inactive”.

What about the inhibition [4] of the same compound?
Its inhibition is “inactive”.

What does the source list for `O=c1c(O[C@@H]2O[C@H](CO)[C@H](O)[C@H](O)[C@H]2O)c(-c2cc(O)c(O)c(O)c2)oc2cc(O)cc(O)c12`?
IC50 [1]: 18.2 µM; IC50 [2]: 3.5 µM; Activity [3]: inactive; inhibition [4]: inactive

With `Cc1c(C)c2c(c(C)c1O)CC[C@@](C)(CCC[C@H](C)CCC[C@H](C)CCCC(C)C)O2` [ALPHA-TOCOPHEROL] as the compound, how does the IC50 [2] read?
The IC50 was 11.4 µM.

Which results are given for `Cn1c(=O)c2c(ncn2C)n(C)c1=O` [CAFFEINE]?
IC50 [1]: 197 µM; IC50 [2]: > 100 µM; Activity [3]: inactive; inhibition [4]: inactive

Which IC50 [1] does the source give for `C[C@@H]1O[C@@H](OC[C@H]2O[C@@H](Oc3c(-c4ccc(O)c(O)c4)oc4cc(O)cc(O)c4c3=O)[C@H](OC(=O)/C=C/c3ccc(O)cc3)[C@@H](O[C@@H]3OC[C@H](O)[C@H](O)[C@H]3O)[C@@H]2O)[C@H](O)[C@H](O[C@@H]2O[C@H](CO)[C@@H](O)[C@H](O)[C@H]2O)[C@H]1O` [CAMELLIQUERCETISIDE A] here?
The IC50 was 17.3 µM.

What about the IC50 [2] of the same compound?
The IC50 was 19.8 µM.

What about the Activity [3] of the same compound?
Its Activity is “inactive”.

And the inhibition [4]?
Its inhibition is “inactive”.

Which IC50 [1] does the source give for `C[C@@H]1O[C@@H](OC[C@H]2O[C@@H](Oc3c(-c4ccc(O)c(O)c4)oc4cc(O)cc(O)c4c3=O)[C@H](OC(=O)/C=C/c3ccc(O)cc3)[C@@H](O)[C@@H]2O)[C@H](O)[C@H](O[C@@H]2O[C@H](CO)[C@@H](O)[C@H](O)[C@H]2O)[C@H]1O` [CAMELLIQUERCETISIDE B] here?
Its IC50 is 13.7 µM.

What about the IC50 [2] of the same compound?
Its IC50 is 22 µM.

What about the Activity [3] of the same compound?
Its Activity is “inactive”.

And the inhibition [4]?
The inhibition was “inactive”.

What does the source list for `C[C@@H]1O[C@@H](OC[C@H]2O[C@@H](Oc3c(-c4ccc(O)c(O)c4)oc4cc(O)cc(O)c4c3=O)[C@H](OC(=O)/C=C/c3ccc(O)cc3)[C@@H](O[C@@H]3OC[C@H](O)[C@H](O)[C@H]3O)[C@@H]2O)[C@H](O)[C@H](O)[C@H]1O` [CAMELLIQUERCETISIDE C]?
IC50 [1]: 46.7 µM; IC50 [2]: 31.9 µM; Activity [3]: inactive; inhibition [4]: inactive

For `C[C@@H]1O[C@@H](OC[C@H]2O[C@@H](Oc3c(-c4ccc(O)c(O)c4)oc4cc(O)cc(O)c4c3=O)[C@H](OC(=O)/C=C/c3ccc(O)cc3)[C@@H](O)[C@@H]2O)[C@H](O)[C@H](O)[C@H]1O` [CAMELLIQUERCETISIDE D], which IC50 [1] is on record?
Its IC50 is 41.5 µM.

And the IC50 [2]?
The IC50 was 29.2 µM.

What about the Activity [3] of the same compound?
Its Activity is “inactive”.

What about the inhibition [4] of the same compound?
The inhibition was “inactive”.

Which IC50 [1] does the source give for `Oc1cc(O)c2c(c1)O[C@H](c1ccc(O)c(O)c1)[C@@H](O)C2` [CIANIDANOL] here?
The IC50 was 21.1 µM.

What about the IC50 [2] of the same compound?
Its IC50 is 4.3 µM.

What about the Activity [3] of the same compound?
The Activity was “inactive”.

And the inhibition [4]?
Its inhibition is “inactive”.

For `CCN(CC)C(=S)SSC(=S)N(CC)CC` [DISULFIRAM], which IC50 [1] is on record?
Its IC50 is 248 µM.

For `O=C(O[C@@H]1Cc2c(O)cc(O)cc2O[C@@H]1c1ccc(O)c(O)c1)c1cc(O)c(O)c(O)c1` [EPICATECHIN GALLATE], which IC50 [1] is on record?
Its IC50 is 65.5 µM.

What about the IC50 [2] of the same compound?
Its IC50 is 1.5 µM.

What about the Activity [3] of the same compound?
Its Activity is “inactive”.

And the inhibition [4]?
Its inhibition is “inactive”.

For `Oc1cc(O)c2c(c1)O[C@H](c1cc(O)c(O)c(O)c1)[C@H](O)C2` [EPIGALLOCATECHIN], which IC50 [1] is on record?
Its IC50 is 16.5 µM.

What about the IC50 [2] of the same compound?
Its IC50 is 16.2 µM.

And the Activity [3]?
The Activity was “inactive”.

What about the inhibition [4] of the same compound?
The inhibition was “inactive”.

Which IC50 [1] does the source give for `O=C(O[C@@H]1Cc2c(O)cc(O)cc2O[C@@H]1c1cc(O)c(O)c(O)c1)c1cc(O)c(O)c(O)c1` [EPIGALOCATECHIN GALLATE] here?
Its IC50 is 42.8 µM.

And the IC50 [2]?
Its IC50 is 8.3 µM.

What about the Activity [3] of the same compound?
Its Activity is “inactive”.

And the inhibition [4]?
Its inhibition is “inactive”.

For `C[C@@H]1O[C@@H](OC[C@H]2O[C@@H](Oc3c(-c4ccc(O)cc4)oc4cc(O)cc(O)c4c3=O)[C@H](O)[C@@H](O)[C@@H]2O)[C@H](O)[C@H](O)[C@H]1O` [NICOTIFLOROSIDE], which IC50 [1] is on record?
Its IC50 is 40.4 µM.

And the IC50 [2]?
The IC50 was over 100 µM.

What about the Activity [3] of the same compound?
The Activity was “inactive”.

What about the inhibition [4] of the same compound?
The inhibition was “inactive”.

What does the source list for `O=c1c(O[C@@H]2O[C@H](CO)[C@H](O)[C@H](O)[C@H]2O)c(-c2ccc(O)cc2)oc2cc(O)cc(O)c12` [TRIFOLIN]?
IC50 [1]: 70.3 µM; IC50 [2]: > 100 µM; Activity [3]: inactive; inhibition [4]: inactive
